This is an account of results in PubChem BioAssay AID624085 (The Scripps Research Institute Molecular Screening Center, 2012).

Molecules are shown by their SMILES. The source made the active and inactive calls.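 The calls were made as follows: active = IMP-1 enzyme inhibition with IC50 of 10 µM or lower; inactive = IC50 above 10 µM.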

The assay concerns the target metallo-beta-lactamase IMP-1 (Pseudomonas aeruginosa). Description: potency against purified IMP-1 enzyme – biochemical, absorbance, IC50, selectivity assay, late-stage follow-up (AID 624085). As to conditions: purified IMP-1, nitrocefin hydrolysis, epi-absorbance. The essentials:
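test system = purified IMP-1 enzyme | also added = nitrocefin substrate | compound = dilution series per compound, highest nominal amount 60 µM | incubation = 15 min compound–enzyme pre-incubation, then 25 min substrate reaction at 25 °C | detection = fluorescence quench readout, 480/530 nm, EDTA-stopped | replicates = triplicate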

Consider `CN1CCN(NC(=O)CN2C(=O)/C(=C/c3c(Cl)cccc3Cl)SC2=S)CC1`, for which the IC50 (as a rule, the concentration needed to halve the response being measured) is “inactive”.

Take `CN1CCN(NC(=O)CN2C(=O)/C(=C/c3c(Cl)ccc(Cl)c3Cl)SC2=S)CC1`: the half-maximal inhibitory concentration (IC50) was 3.02 µM.
